According to ChEMBL document CHEMBL1130075, “(2-Methyl-5-(methylsulfonyl)benzoyl)guanidine Na+/H+ antiporter inhibitors” (J Med Chem, 1997):

Molecular target: Sodium/hydrogen exchanger (Oryctolagus cuniculus, UniProt P23791+P50482+P26432)
Assay: Inhibition of 5-N-(ethyl isopropyl)-amiloride[EIPA]-sensitive Na+ uptake into acidified rabbit erythrocytes.
Format: functional
In short: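 Rabbit blood (heparinized) red cells, washed, acidified in pH 6.2 KCl buffer with ouabain, 10 min 37 °C; internal pH clamped with 200 μM DIDS and 1 mM acetazolamide, 30 min 37 °C. Uptake 5 min at 37 °C in pH 8.0 buffer with 10 mM NaCl plus ²²Na tracer, 1% DMSO. Triplicates; counts with 10 μM EIPA subtracted; IC50 by nonlinear fit.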

Compound | IC50 [nM]
CS(=O)(=O)c1cc(C(=O)N=C(N)N)ccc1-n1cccn1 | 160
CS(=O)(=O)c1cc(C(=O)N=C(N)N)ccc1C(F)(F)F | 140
CC(C)c1ccc(C(=O)N=C(N)N)cc1S(C)(=O)=O [CARIPORIDE] | 26

The remaining lines, values ahead:

IC50 [nM] | Compound
6.8 | CCCSc1cc(C)c(C(=O)N=C(N)N)cc1S(C)(=O)=O
8 | Cc1cc(-n2cccc2)c(S(C)(=O)=O)cc1C(=O)N=C(N)N [ENIPORIDE]
